Assay results pooled from the literature.
Target: Casein kinase II subunit alpha' (CSNK2A2, Homo sapiens, UniProt P19784)

CCCOc1ccc([C@H]2[C@H](C(=O)O)[C@@H](c3ccc4c(c3)OCO4)CN2CC(=O)Nc2c(CC)cccc2CC)cc1 gave a remaining binding of 87% (cell-free assay, competition with immobilised ligand; 1 µM).
The inhibition of Cc1ccc(Nc2nccc(N(C)c3ccc4c(C)n(C)nc4c3)n2)cc1S(N)(=O)=O is reported as -13% (enzyme activity, inhibitor; 0.3 µM).
For Cn1cnc(Br)c1C1=CN(c2ncnc3[nH]cnc23)CCS1, the inhibition was 46.5% (enzyme activity, inhibitor, radiometric; 2 µM).
For COc1cc(Cl)c(C(=O)N[C@@H](CN[C@H]2CC[C@@H](N)CC2)Cc2ccc(C#N)cc2)cc1-c1ccc(CN[C@H](C)c2ccc(C)cc2)o1, the remaining activity was 106% (enzyme activity, inhibitor; 1 µM).
Cc1cnc(NC2CCOCC2)nc1-n1cnc(C(=O)NC(CN)c2cc(F)cc(Cl)c2)c1 (stereo not drawn) has a remaining activity of 97% (enzyme activity, inhibitor, radiometric; 1 µM).
With COc1cccc2c(NCc3ccccc3)nc(-n3c(N)nc4ccccc43)nc12 the inhibition was -11.7% (target engagement in cells, inhibitor, chemoproteomics; 20 mM).
With CC(C)(C)c1nc(-c2cccc(NS(=O)(=O)c3c(F)cccc3F)c2F)c(-c2ccnc(N)n2)s1 the remaining activity was 84% (enzyme activity, inhibitor, radiometric; 1 µM).
CCCOc1ccc(OC)c(F)c1C(=O)c1ccc(C(=O)N[C@@H]2CNC[C@H]2NC(=O)c2ccc3[nH]ncc3c2)cc1 has a remaining activity of 93% (enzyme activity, inhibitor; 10 µM).
COc1cc2ncnc(Nc3ccc(Oc4ccccc4)cc3C)c2cc1OC gave an inhibition of 7% (enzyme activity, inhibitor; 1 µM).
The inhibition of CNC(=O)c1cc(Oc2ccc(NC(=O)Nc3ccc(Cl)c(C(F)(F)F)c3)cc2)ccn1 is reported as -30% (enzyme activity, inhibitor; 10 µM).
For CNCc1ccccc1-c1csc([C@@H](C)Nc2nc(C)nc3cc(OC)c(OC)cc23)c1, the remaining binding was 100% (cell-free assay, competition with immobilised ligand; 1 µM).
For Cc1sc(C(=O)NC2COC2)cc1-n1cc(NC(=O)Nc2c(F)cccc2Cl)cn1, the remaining activity was 95.5% (enzyme activity, inhibitor; 10 µM).
The remaining signal of O=C1NC(=O)c2cc(Nc3ccc(F)cc3)c(Nc3ccc(F)cc3)cc21 is reported as 104% (cell-free assay, inhibitor; 0.5 µM).
O=C(Nc1cnn(-c2csc(C(=O)NC3COC3)c2)c1)Nc1ccccc1Cl gave a remaining activity of 97.3% (enzyme activity, inhibitor; 5 µM).
With CN(C)C(=O)Cn1cc(-c2nc([C@@](C)(c3ccc(-c4cnc(N)nc4)cc3)C3CC3)no2)cn1 the remaining binding was 90% (cell-free assay, competition with immobilised ligand; 1 µM).
The activity vs control of Cc1cc(NC(=O)c2cccc3cc(-c4cccc5[nH]nc(N)c45)ccc23)ccc1F is reported as 109% (enzyme activity, inhibitor; 0.1 µM).
For CS(=O)(=O)c1cc(C2(NC(=O)c3cncc4c3cnn4-c3ccc(F)cc3)CC2)ccn1, the remaining binding was 80% (cell-free assay, competition with immobilised ligand; 1 µM).
The inhibition of c1ccc(CNc2nc(N3CCOc4ccccc43)nc3c2CCCC3)cc1 is reported as -34.4% (target engagement in cells, inhibitor, chemoproteomics; 20 mM).
For O=C(NC[C@@H]1[C@H]2CN(C(=O)OCc3cc(C(F)(F)F)cc(C(F)(F)F)c3)C[C@@H]12)c1ccc2[nH]nnc2c1, the remaining binding was 92% (cell-free assay, competition with immobilised ligand; 1 µM).
For CC(C)(O)[C@H]1CC[C@H](Nc2ccc3ncc(-c4cccc(C(F)(F)F)c4)n3n2)CC1, the remaining activity was 73.6% (enzyme activity, inhibitor; 1 µM).
O=C(NCCCC1CCCCC1)c1ccc(CNC(=O)c2cnn(-c3ccccc3)c2C(F)(F)F)cc1 gave a remaining binding of 88% (cell-free assay, competition with immobilised ligand; 0.1 µM).
CCN(CC)CCNC(=O)c1c(C)[nH]c(/C=C2\C(=O)Nc3ccc(F)cc32)c1C has an inhibition of -22% (enzyme activity, inhibitor; 0.3 µM).
The remaining binding of CC(=O)C1=C(C)N(c2cccc(C(F)(F)F)c2)C(=O)N[C@@H]1c1ccc(C#N)nc1 is reported as 75.7% (cell-free assay, competition with immobilised ligand; 1 µM).
For COc1cc2c(Nc3ccc(Br)cc3F)ncnc2cc1OCC1CCN(C)CC1, the remaining signal was 96.5% (cell-free assay; 0.5 µM).
